The nature of test [1]: Cytotoxicity against human OE21 cells after 72 hrs by MTT assay. It counts as functional, cell-based. As to conditions: OE21, 72 h. On the technique in general: Tetrazolium dyes change colour on reduction, which living cells bring about.
Test [2] concerns the target Cyclin-dependent kinase 5/CDK5 activator 1 (Homo sapiens, UniProt Q00535). In words: Inhibition of human recombinant CDK5/p25. It counts as protein-complex assay. The procedure, abridged:
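Human recombinant CDK5/p25 assayed in triplicate in buffer C with 1 mg/ml histone H1 at 30 °C, 15 µM ATP final. Activity as % of uninhibited control after blank subtraction; IC50 from dose-response curves.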

The nature of test [3]: Cytotoxicity against p53-mutant human U373 cells after 72 hrs by MTT assay. In kind it is functional, cell-based, U-373MG ATCC. The conditions noted are these: U373 MG.
The target in test [4] is Dual specificity protein kinase CLK1 (Mus musculus, UniProt P22518). In words: Inhibition of GST-fused mouse recombinant CLK1 expressed in Escherichia coli using RS peptide as substrate. In short, it runs like this:
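Blanks subtracted, activity as % of uninhibited maximum, DMSO dilution controls, IC50 from dose-response curves.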

Test [5] is described as follows: Cytotoxicity against human Hs683 cells after 72 hrs by MTT assay. It counts as functional, cell-based. As to conditions: Hs 683, 72 h.
In another test the test system is A549. Nature of the test: Cytotoxicity against human A549 cells after 72 hrs by MTT assay. It counts as functional, cell-based. The conditions noted are these: A549, 72 h.
The target of test [6] is Glycogen synthase kinase-3 (Sus scrofa, UniProt B2LUN4+I6LNT8). Nature of the test: Inhibition of porcine brain GSK3alpha/beta using GS1 as substrate.
In another test the test system is PC-3. Nature of the test: Cytotoxicity against human PC3 cells after 72 hrs by MTT assay. In kind it is functional, cell-based. As to conditions: PC-3, 72 h.
A short description of test [7]: Inhibition of porcine brain CK1delta/epsilon using CKS peptide as substrate. The arrangement: species or system Sus scrofa.
In a further test the test system is LoVo. In words: Cytotoxicity against human LoVo cells after 72 hrs by MTT assay. It counts as functional, cell-based.
The target of test [8] is Dual specificity tyrosine-phosphorylation-regulated kinase 1A (Rattus norvegicus, UniProt Q63470). In words: Inhibition of GST-fused rat recombinant DYRK1A expressed in Escherichia coli using Woodtide as substrate and [gamma-33P] after 30 mins by scintillation counting.
For a further test, the system named is MCF7. In words: Cytotoxicity against human MCF7 cells after 72 hrs by MTT assay. In kind it is functional, cell-based. As to conditions: MCF7, 72 h.
A further test relates to B16-F10. Nature of the test: Cytotoxicity against mouse B16F10 cells after 72 hrs by MTT assay. In kind it is functional, cell-based. The conditions noted are these: B16-F10, 72 h.
The next test relates to HCT-116. In words: Cell cycle arrest in p53 double-mutant human HCT116 cells assessed as mitotic index after 24 hrs by flow cytometric analysis. It counts as functional. The arrangement: concentration or dose not given beside the values. In short, it runs like this:
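HCT116 p53-/- cells pretreated with etoposide for 1 h, then released into drug-free medium with or without inhibitor for 23 h; nocodazole added to trap cells exiting G2/M. Mitotic cells scored by phospho-histone H3 labeling and DNA content (propidium iodide) by flow cytometry.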
On the technique in general: In flow cytometry, cells or beads pass a laser one at a time.

Molecules are shown by their SMILES.

The record followed here is ChEMBL document CHEMBL2040806, “Synthesis and biological evaluation of analogs of the marine alkaloids granulatimide and isogranulatimide” (Eur J Med Chem, 2012).

Cyclin-dependent kinase 5/CDK5 activator 1, sequence (Q00535 whole entry): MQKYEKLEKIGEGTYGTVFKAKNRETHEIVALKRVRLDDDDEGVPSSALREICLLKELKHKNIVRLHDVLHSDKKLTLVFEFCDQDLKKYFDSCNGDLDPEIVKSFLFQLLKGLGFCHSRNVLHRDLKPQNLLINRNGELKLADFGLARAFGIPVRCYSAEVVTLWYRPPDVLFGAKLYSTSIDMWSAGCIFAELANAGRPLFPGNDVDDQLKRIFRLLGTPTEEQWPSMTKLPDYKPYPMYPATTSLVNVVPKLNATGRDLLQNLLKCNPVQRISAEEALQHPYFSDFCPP
Cyclin-dependent kinase 5/CDK5 activator 1, sequence (Q15078 whole entry, further chain): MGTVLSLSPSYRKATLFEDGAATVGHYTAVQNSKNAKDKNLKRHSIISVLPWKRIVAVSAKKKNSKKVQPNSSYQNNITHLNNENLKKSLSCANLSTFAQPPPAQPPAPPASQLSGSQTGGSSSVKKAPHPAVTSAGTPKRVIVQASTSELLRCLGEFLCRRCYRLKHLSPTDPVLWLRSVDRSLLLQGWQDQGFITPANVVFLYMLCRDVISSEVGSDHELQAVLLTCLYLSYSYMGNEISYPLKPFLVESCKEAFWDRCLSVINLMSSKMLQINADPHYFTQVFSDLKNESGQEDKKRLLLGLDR
Dual specificity protein kinase CLK1, sequence (P22518 whole entry, the tested form may be a part): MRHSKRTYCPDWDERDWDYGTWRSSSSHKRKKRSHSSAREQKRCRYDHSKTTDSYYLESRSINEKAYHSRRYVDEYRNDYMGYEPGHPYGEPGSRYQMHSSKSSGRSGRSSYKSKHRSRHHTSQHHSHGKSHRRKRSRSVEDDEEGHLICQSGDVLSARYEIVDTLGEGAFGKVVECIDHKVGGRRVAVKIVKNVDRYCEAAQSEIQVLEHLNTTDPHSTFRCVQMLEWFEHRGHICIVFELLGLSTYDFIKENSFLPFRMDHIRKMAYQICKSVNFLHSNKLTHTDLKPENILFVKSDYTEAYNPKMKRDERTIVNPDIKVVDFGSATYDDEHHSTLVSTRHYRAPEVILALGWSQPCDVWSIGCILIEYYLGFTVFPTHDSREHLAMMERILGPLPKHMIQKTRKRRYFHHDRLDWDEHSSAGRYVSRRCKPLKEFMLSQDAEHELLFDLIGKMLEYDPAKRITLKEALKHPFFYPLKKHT

`COc1ccc2[nH]c3c(c4c(c5ccnn53)C(=O)NC4=O)c2c1`: the IC50 – broadly, the point on the concentration scale where inhibition reaches its midpoint – in test [1] is 35 µM; in [2], greater than 10 µM; in [3], greater than 100 µM; in [4], greater than 10 µM; in test [5] it was 22 µM; with A549 it was 8 µM. For the same compound, the concentration for half-maximal inhibition (IC50) in test [6] was 0.7 µM; in the test on PC-3, greater than 100 µM; in [7] it was greater than 10 µM; with LoVo it was 34 µM; in [8] it was greater than 10 µM.
Regarding `COc1ccc2[nH]c(-n3cccn3)cc2c1`, the half-inhibitory concentration (IC50) was greater than 100 µM in test [1]; greater than 100 µM in test [3]; 69 µM in [5]; greater than 100 µM in the test with MCF7; greater than 100 µM with A549; greater than 100 µM in the test with PC-3. Also, the figures for the IC50 with B16-F10 and in the test on LoVo were greater than 100 µM and 70 µM, respectively.
In the case of `COc1ccc2[nH]c3c4cn[nH]c4c4c(c3c2c1)C(=O)NC4=O`, the half-maximal inhibitory concentration (IC50) in [3] was 51 µM; in [5], 45 µM; with A549 it was greater than 100 µM; in the test on PC-3, greater than 100 µM; in the test on B16-F10 it was 37 µM; in the test with LoVo, 42 µM.
In the case of `Cc1ccc2[nH]c(-n3cccn3)c(C3=C(Br)C(=O)NC3=O)c2c1`, the IC50 worked out at 28 µM in [1]; 27 µM in test [3]; 29 µM in test [5]; 15 µM with MCF7; 29 µM in the test with A549; 26 µM in the test on PC-3. The figures for the IC50 in the test on B16-F10 and with LoVo were 8 µM and 27 µM, respectively. Further, the Activity in the test on HCT-116 is listed as 5.5%.
With `COc1ccc2[nH]c(-n3cccn3)c(C3=C(Br)C(=O)NC3=O)c2c1`, the half-maximal inhibitory concentration (IC50) was 30 µM in test [1]; 27 µM in test [3]; 30 µM in test [5]; 11 µM with MCF7; 29 µM in the test with A549; 26 µM with PC-3. For the same compound, the half-inhibitory concentration (IC50) in the test with B16-F10 was determined as 8 µM; with LoVo it was 26 µM.
On to `O=C1NC(=O)c2c1c1[nH]ncc1c1[nH]c3ccccc3c21`, for which the half-inhibitory concentration (IC50) was 0.91 µM in test [2]; greater than 100 µM in test [3]; 0.42 µM in test [4]; 93 µM in [5]; greater than 100 µM with A549; 0.9 µM in test [6]. In addition, the concentration for half-maximal inhibition (IC50) is greater than 100 µM in the test on PC-3; 2.6 µM in [7]; 75 µM in the test with B16-F10; 44 µM in the test on LoVo; 1.7 µM in test [8].
Take `COc1ccc2[nH]c3c(c4c(n5cccc35)C(=O)N(C)C4=O)c2c1`: the concentration for half-maximal inhibition (IC50) in test [1] is greater than 100 µM; in [3], 28 µM; in [5], 72 µM; with MCF7, 36 µM; in the test with A549 it was 36 µM; in the test with PC-3, 64 µM. In addition, the figures for the IC50 with B16-F10 and in the test on LoVo were 27 µM and 40 µM, respectively.
For `O=C1NC(=O)c2c1c1c3cc(O)ccc3[nH]c1c1cccn21`, the IC50 in test [1] is greater than 100 µM; in [2] it was 2.6 µM; in [3], greater than 100 µM; in test [4] it was 0.26 µM; in [5], greater than 100 µM; in the test on MCF7, greater than 100 µM. For the same compound, the IC50 is greater than 100 µM with A549; 0.42 µM in test [6]; greater than 100 µM in the test on PC-3; 1.1 µM in test [7]; 93 µM in the test on B16-F10; 99 µM in the test on LoVo. Besides, the IC50 in test [8] worked out at 0.2 µM.
Consider `Cc1ccc2[nH]c3c(c4c(n5cccc35)C(=O)NC4=O)c2c1`, for which the IC50 in test [1] is greater than 100 µM; in test [2], 7.5 µM; in test [3] it was 22 µM; in test [4] it was 1.5 µM; in test [5], 45 µM; in the test on MCF7, 42 µM. Also, the IC50 is 14 µM in the test on A549; 1.7 µM in test [6]; 75 µM with PC-3; greater than 10 µM in [7]; 15 µM with B16-F10; 52 µM in the test with LoVo. In [8], the concentration for half-maximal inhibition (IC50) amounted to 8.3 µM.
For `O=C1NC(=O)c2c1c1[nH]cnc1c1[nH]c3ccccc3c21` [GRANULATIMIDE], the IC50 came out at 6 µM in test [3]; 23 µM in test [5]; 46 µM with MCF7; 18 µM in the test with A549; 11 µM in the test on PC-3; 5 µM in the test on B16-F10. The compound also gave an IC50 with LoVo of 3 µM. In the test with HCT-116, the Activity is on record as 19.4%.
For `O=C1NC(=O)c2c1c1c3ccccc3[nH]c1n1cncc21` [ISOGRANULATIMIDE], the IC50 is greater than 100 µM in test [3]; greater than 100 µM in test [5]; 99 µM with MCF7; 79 µM in the test with A549; 91 µM in the test on PC-3; 35 µM in the test on B16-F10. It took 62 µM to reach half-maximal inhibition with LoVo (IC50). Further, the Activity with HCT-116 is listed as 17.2%.
On to `O=C1NC(=O)C(c2c(-n3cccn3)[nH]c3ccccc23)=C1Br`, for which the IC50 in test [1] was 27 µM; in [3], 27 µM; in test [5] it was 29 µM; in the test with MCF7 it was 27 µM; in the test with A549, 25 µM; with PC-3 it was 27 µM. Besides, the values for the IC50 in the test with B16-F10 and with LoVo were 13 µM and 24 µM, respectively.
On to `c1ccc2[nH]c(-n3cccn3)cc2c1`, for which the IC50 (in test [1]; in [3]; in test [5]; with MCF7; with A549; with PC-3) was greater than 100 µM each time. For the same compound, the IC50 is greater than 100 µM in the test with B16-F10 and 86 µM with LoVo.
On to `Cc1ccc2[nH]c(-n3cccn3)cc2c1`, for which the IC50 (in [1]; in test [3]; in test [5]; with MCF7; in the test with A549; with PC-3) was greater than 100 µM each time. Besides, the figures for the IC50 in the test on B16-F10 and in the test on LoVo were greater than 100 µM and 87 µM, respectively.
For the compound `Cc1ccc2[nH]c(-c3ccc[nH]3)c(C3CC(=O)NC3=O)c2c1` (stereo not drawn), the 50% inhibitory concentration (IC50) in test [1] was greater than 100 µM; in [3], 5 µM; in [5], 8 µM; with MCF7, 29 µM; in the test on A549, 20 µM; in the test with PC-3 it was 11 µM. The values for the IC50 in the test on B16-F10 and in the test on LoVo were 0.5 µM and 4 µM, respectively.
For `COc1ccc2[nH]c(-c3ccc[nH]3)cc2c1`, the IC50 in test [1] worked out at 33 µM; in test [3], 43 µM; in test [5] it was 50 µM; in the test with MCF7, 84 µM; in the test with A549, 55 µM; with PC-3, 26 µM. Further, the concentration for half-maximal inhibition (IC50) came out at 61 µM in the test on B16-F10 and 26 µM with LoVo. Also, the Activity in the test on HCT-116 was found to be 8.3%.
As for `Cc1ccc2[nH]c(-c3ccc[nH]3)cc2c1`, the Activity in the test on HCT-116 was found to be 5%.
In the case of `COc1ccc2[nH]c(-c3ccc[nH]3)c(C3CC(=O)NC3=O)c2c1` (stereo not drawn), the half-inhibitory concentration (IC50) was 53 µM in [1]; 15 µM in test [3]; 6 µM in test [5]; 19 µM with MCF7; 4 µM in the test with A549; 6 µM in the test with PC-3. For the same compound, the IC50 was found to be 0.6 µM in the test with B16-F10 and 4 µM in the test on LoVo.
